Laboratory results from ChEMBL document CHEMBL4689842, “EUbOPEN Chemogenomics Library wave 1” (2021).
“And” between values parts separate entries of the source, which are not always exact repeats. Equal entries are not always repeated.

Key:
Assay type in all cases: toxicity, cell-based
[1] = test system: U2OS; assay: Incucyte cell viability with U2OS; details: human, 10 µM, compound concentration 10 uM; note: filed as whole numbers so only -1 and 0 and 1 occur
[2] = test system: Fibroblast; assay: Multiplex assay against human fibroblast; details: 1 µM, compound concentration 1 uM
Outline: (§1)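 With compound added, live cells were imaged on a CQ1 microscope at 37°C and 5% CO2; staining with Hoechst33342, BioTracker Green Microtubule Cytoskeleton Dye, MitoTracker Red and Annexin V Alexa Fluor 680 had been done at seeding. The CellPathfinder machine-learning gating scheme split cells into Hoechst high-intensity objects or normal cells, normal cells into healthy, pyknosed or fragmented nuclei, and pyknosed cells into mitotic or apoptotic. The tubulin, mitochondrial-mass and membrane-permeability phenotypes are per cents of healthy-nucleus cells.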

[3] = test system: HEK-293T; assay: Incucyte cell viability with HEK293T; details: human, 10 µM, compound concentration 10 uM; note: filed as whole numbers so only -1 and 0 and 1 occur
[4] = test system: U2OS; assay: Multiplex assay against U2OS; details: human, 1 µM, compound concentration 1 uM; outline: as §1
[5] = test system: Fibroblast; assay: Incucyte cell viability with human fibroblast; details: 10 µM, compound concentration 10 uM; note: filed as whole numbers so only -1 and 0 and 1 occur
[6] = test system: HEK-293T; assay: Multiplex assay against HEK293T; details: human, 1 µM, compound concentration 1 uM; outline: as §1;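 for Population Tubulin-Different-Phenotype (%): share of the cells with healthy nuclei that show this phenotype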
[7] = 0 h, replicate number 1, timepoint 0 hours
[8] = 0 h, replicate number 2, timepoint 0 hours
[9] = 6 h, replicate number 1, timepoint 6 hours
[10] = 12 h, replicate number 1, timepoint 12 hours
[11] = 18 h, replicate number 1, timepoint 18 hours
[12] = 24 h, replicate number 1, timepoint 24 hours

Structure (SMILES): CNC(=O)Nc1ccc2c(c1)CC[C@@]21OC(=O)N(CC(=O)N(Cc2ccc(F)cc2)[C@@H](C)C(F)(F)F)C1=O [A-485]
- Growth Rate [1, 7]: 1
- Growth Rate [1, 8]: 0
- Growth Rate [1, 9]: 0
- Growth Rate [1, 10]: 1
- Growth Rate [1, 11]: 1
- Growth Rate [1, 12]: 1
- Population Apoptotic (%) ([2]; 12 h, replicate 1): 50% and 76%
- Population Fragmented Nuclei (%) ([2]; 12 h, replicate 1): 17% and 24%
- Population Healthy Nuclei (%) ([2]; 12 h, replicate 1): 59% and 61%
- Population Hoechst High Intensity Objects (%) ([2]; 12 h, replicate 1): 8% and 9%
- Population Mitotic Cells (%) ([2]; 12 h, replicate 1): 50% and 23%
- Population Normal (%) ([2]; 12 h, replicate 1): 91% and 90%
- Population Pyknosed Nuclei (%) ([2]; 12 h, replicate 1): 23% and 13%
- Total Cell Count ([2]; 12 h, replicate 1): 243 and 214
- Population Fragmented Nuclei (%) ([2]; 12 h, replicate 2): 53% and 66%
- Population Healthy Nuclei (%) ([2]; 12 h, replicate 2): 39% and 24%
- Population Hoechst High Intensity Objects (%) ([2]; 12 h, replicate 2): 37% and 49%
- Population Membrane Permeable-Phenotype (%) ([2]; 12 h, replicate 2): 11% and 33%
- Population Mitochondria Different-Phenotype (%) ([2]; 12 h, replicate 2): 17% and 25%
- Population Normal (%) ([2]; 12 h, replicate 2): 62% and 50%
- Population Pyknosed Nuclei (%) ([2]; 12 h, replicate 2): 6% and 10%
- Population Tubulin-Different-Phenotype (%) ([2]; 12 h, replicate 2): 23% and 66%
- Total Cell Count ([2]; 12 h, replicate 2): 69 and 99
- Population Apoptotic (%) ([2]; 24 h, replicate 1): 73% and 48%
- Population Fragmented Nuclei (%) ([2]; 24 h, replicate 1): 17% and 22%
- Population Healthy Nuclei (%) ([2]; 24 h, replicate 1): 64% and 59%
- Population Hoechst High Intensity Objects (%) ([2]; 24 h, replicate 1): 9% and 11%
- Population Membrane Permeable-Phenotype (%) ([2]; 24 h, replicate 1): 17% and 11%
- Population Mitotic Cells (%) ([2]; 24 h, replicate 1): 26% and 51%
- Population Normal (%) ([2]; 24 h, replicate 1): 90% and 88%
- Population Pyknosed Nuclei (%) ([2]; 24 h, replicate 1): 17%
- Population Tubulin-Different-Phenotype (%) ([2]; 24 h, replicate 1): 9%
- Total Cell Count ([2]; 24 h, replicate 1): 251 and 207
- Population Apoptotic (%) ([2]; 24 h, replicate 2): 50%
- Population Fragmented Nuclei (%) ([2]; 24 h, replicate 2): 51% and 62%
- Population Healthy Nuclei (%) ([2]; 24 h, replicate 2): 37% and 29%
- Population Hoechst High Intensity Objects (%) ([2]; 24 h, replicate 2): 39% and 51%
- Population Mitochondria Different-Phenotype (%) ([2]; 24 h, replicate 2): 0% and 21%
- Population Mitotic Cells (%) ([2]; 24 h, replicate 2): 50%
- Population Normal (%) ([2]; 24 h, replicate 2): 60% and 48%
- Population Pyknosed Nuclei (%) ([2]; 24 h, replicate 2): 10% and 8%
- Population Tubulin-Different-Phenotype (%) ([2]; 24 h, replicate 2): 21% and 42%
- Total Cell Count ([2]; 24 h, replicate 2): 61 and 99
- Growth Rate [3, 7]: 0
- Growth Rate [3, 8]: 1
- Growth Rate [3, 9]: 0
- Growth Rate [3, 10]: 0
- Growth Rate [3, 11]: 0
- Growth Rate [3, 12]: 0
- Population Apoptotic (%) ([4]; 12 h, replicate 1): 30% and 62%
- Population Fragmented Nuclei (%) ([4]; 12 h, replicate 1): 2% and 8%
- Population Healthy Nuclei (%) ([4]; 12 h, replicate 1): 91% and 85%
- Population Hoechst High Intensity Objects (%) ([4]; 12 h, replicate 1): 4%
- Population Mitochondria Different-Phenotype (%) ([4]; 12 h, replicate 1): 14% and 16%
- Population Mitotic Cells (%) ([4]; 12 h, replicate 1): 70% and 37%
- Population Normal (%) ([4]; 12 h, replicate 1): 95%
- Population Pyknosed Nuclei (%) ([4]; 12 h, replicate 1): 5% and 6%
- Population Tubulin-Different-Phenotype (%) ([4]; 12 h, replicate 1): 58% and 20%
- Total Cell Count ([4]; 12 h, replicate 1): 185 and 139
- Population Apoptotic (%) ([4]; 12 h, replicate 2): 20% and 0%
- Population Fragmented Nuclei (%) ([4]; 12 h, replicate 2): 10% and 7%
- Population Healthy Nuclei (%) ([4]; 12 h, replicate 2): 76% and 88%
- Population Hoechst High Intensity Objects (%) ([4]; 12 h, replicate 2): 6% and 8%
- Population Mitochondria Different-Phenotype (%) ([4]; 12 h, replicate 2): 23% and 22%
- Population Mitotic Cells (%) ([4]; 12 h, replicate 2): 80% and 100%
- Population Normal (%) ([4]; 12 h, replicate 2): 93% and 91%
- Population Pyknosed Nuclei (%) ([4]; 12 h, replicate 2): 12% and 4%
- Total Cell Count ([4]; 12 h, replicate 2): 82 and 103
- Population Fragmented Nuclei (%) ([4]; 24 h, replicate 1): 5% and 4%
- Population Healthy Nuclei (%) ([4]; 24 h, replicate 1): 88% and 90%
- Population Hoechst High Intensity Objects (%) ([4]; 24 h, replicate 1): 0% and 2%
- Population Membrane Permeable-Phenotype (%) ([4]; 24 h, replicate 1): 24% and 13%
- Population Mitochondria Different-Phenotype (%) ([4]; 24 h, replicate 1): 10% and 11%
- Population Mitotic Cells (%) ([4]; 24 h, replicate 1): 93% and 66%
- Population Normal (%) ([4]; 24 h, replicate 1): 99% and 97%
- Population Pyknosed Nuclei (%) ([4]; 24 h, replicate 1): 6% and 4%
- Population Tubulin-Different-Phenotype (%) ([4]; 24 h, replicate 1): 22% and 28%
- Total Cell Count ([4]; 24 h, replicate 1): 230 and 188
- Population Apoptotic (%) ([4]; 24 h, replicate 2): 35% and 66%
- Population Fragmented Nuclei (%) ([4]; 24 h, replicate 2): 9% and 3%
- Population Healthy Nuclei (%) ([4]; 24 h, replicate 2): 77% and 94%
- Population Hoechst High Intensity Objects (%) ([4]; 24 h, replicate 2): 6% and 11%
- Population Membrane Permeable-Phenotype (%) ([4]; 24 h, replicate 2): 14% and 11%
- Population Mitochondria Different-Phenotype (%) ([4]; 24 h, replicate 2): 19% and 18%
- Population Mitotic Cells (%) ([4]; 24 h, replicate 2): 64% and 33%
- Population Normal (%) ([4]; 24 h, replicate 2): 93% and 88%
- Population Tubulin-Different-Phenotype (%) ([4]; 24 h, replicate 2): 13% and 11%
- Total Cell Count ([4]; 24 h, replicate 2): 114 and 147
- Growth Rate [5, 7]: 0
- Growth Rate [5, 9]: 0
- Growth Rate [5, 10]: 0
- Growth Rate ([5]; 12 h, replicate number 2, timepoint 12 hours): 1
- Growth Rate [5, 11]: 0
- Growth Rate [5, 12]: 1
- Growth Rate ([5]; 24 h, replicate number 2, timepoint 24 hours): 0
- Population Apoptotic (%) ([6]; 12 h, replicate 1): 15% and 30%
- Population Fragmented Nuclei (%) ([6]; 12 h, replicate 1): 18% and 22%
- Population Healthy Nuclei (%) ([6]; 12 h, replicate 1): 55% and 56%
- Population Hoechst High Intensity Objects (%) ([6]; 12 h, replicate 1): 16% and 23%
- Population Mitochondria Different-Phenotype (%) ([6]; 12 h, replicate 1): 8% and 7%
- Population Mitotic Cells (%) ([6]; 12 h, replicate 1): 84% and 69%
- Population Normal (%) ([6]; 12 h, replicate 1): 83% and 76%
- Population Pyknosed Nuclei (%) ([6]; 12 h, replicate 1): 26% and 20%
- Total Cell Count ([6]; 12 h, replicate 1): 630 and 586
- Population Apoptotic (%) ([6]; 12 h, replicate 2): 6% and 12%
- Population Fragmented Nuclei (%) ([6]; 12 h, replicate 2): 5% and 8%
- Population Healthy Nuclei (%) ([6]; 12 h, replicate 2): 85% and 87%
- Population Hoechst High Intensity Objects (%) ([6]; 12 h, replicate 2): 2%
- Population Mitochondria Different-Phenotype (%) ([6]; 12 h, replicate 2): 20% and 9%
- Population Mitotic Cells (%) ([6]; 12 h, replicate 2): 93% and 87%
- Population Normal (%) ([6]; 12 h, replicate 2): 97%
- Population Pyknosed Nuclei (%) ([6]; 12 h, replicate 2): 8% and 4%
- Total Cell Count ([6]; 12 h, replicate 2): 1495 and 1775
- Population Apoptotic (%) ([6]; 24 h, replicate 1): 21% and 25%
- Population Fragmented Nuclei (%) ([6]; 24 h, replicate 1): 18%
- Population Healthy Nuclei (%) ([6]; 24 h, replicate 1): 62% and 73%
- Population Hoechst High Intensity Objects (%) ([6]; 24 h, replicate 1): 11% and 16%
- Population Membrane Permeable-Phenotype (%) ([6]; 24 h, replicate 1): 14% and 9%
- Population Mitochondria Different-Phenotype (%) ([6]; 24 h, replicate 1): 15% and 6%
- Population Mitotic Cells (%) ([6]; 24 h, replicate 1): 78% and 74%
- Population Normal (%) ([6]; 24 h, replicate 1): 88% and 83%
- Population Pyknosed Nuclei (%) ([6]; 24 h, replicate 1): 18% and 8%
- Population Tubulin-Different-Phenotype (%) ([6]; 24 h, replicate 1): 74%
- Total Cell Count ([6]; 24 h, replicate 1): 539 and 610
- Population Apoptotic (%) ([6]; 24 h, replicate 2): 10% and 4%
- Population Fragmented Nuclei (%) ([6]; 24 h, replicate 2): 14% and 24%
- Population Healthy Nuclei (%) ([6]; 24 h, replicate 2): 81% and 72%
- Population Hoechst High Intensity Objects (%) ([6]; 24 h, replicate 2): 5% and 3%
- Population Membrane Permeable-Phenotype (%) ([6]; 24 h, replicate 2): 16% and 10%
- Population Mitotic Cells (%) ([6]; 24 h, replicate 2): 89% and 95%
- Population Normal (%) ([6]; 24 h, replicate 2): 94% and 96%
- Population Pyknosed Nuclei (%) ([6]; 24 h, replicate 2): 4% and 2%
- Total Cell Count ([6]; 24 h, replicate 2): 1741 and 2832
